Series [1] has as its system Mycobacterium tuberculosis. Nature of the series: Antimycobacterial activity against rifampin and isoniazid-susceptible Mycobacterium tuberculosis H37Rv ATCC 27294 after 5 days by Alamar blue assay. It counts as functional. The note with it: 120 h. Put shortly:
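Microplate Alamar Blue assay in Middlebrook 7H9 broth; compounds serially diluted on the plate, final concentrations […]. Plates sealed and incubated 37 °C for 5 days, then 1:1 Alamar Blue reagent/10% Tween 80 added and incubated a further 24 h. Blue scored as no growth, pink as growth; MIC is the lowest concentration preventing the blue-to-pink change.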
(Resazurin is reduced to fluorescent resorufin, in cell work by metabolically active cells.)

A short description of series [2]: Cytotoxicity against mouse macrophages assessed as cell viability at 0.1 ug/mL after 18 hrs by MTT assay. It counts as cell-based, Macrophage. The note with it: read-out: Activity. The essentials:
(§1)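 Murine macrophages plated at 2.5 × 10⁶ cells/mL and held 1 h at 37 °C under 5% CO₂. Nonadherent cells were then flushed off with RPMI 1640. Adherent cells were exposed in triplicate to compound at 0.1, 1.0, 10.0 or 100, medium alone (live control) or 3% tween 20 (dead control). After 18 h MTT was added for 4 h. Formazan was dissolved in DMSO and A540 read.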
In general terms: Formazan colour is commonly taken as a measure of viable cells.

The nature of series [3]: Cytotoxicity against mouse macrophages assessed as cell viability at 1 ug/mL after 18 hrs by MTT assay. The series is classed as cell-based, Macrophage. The note with it: read-out: Activity. The essentials:
as §1

Series [4] can be described thus: Cytotoxicity against mouse macrophages assessed as cell viability at 10 ug/mL after 18 hrs by MTT assay. It counts as cell-based, Macrophage. The note with it: read-out: Activity. The essentials:
as §1

Series [5] can be described thus: Cytotoxicity against mouse macrophages assessed as cell viability at 100 ug/mL after 18 hrs by MTT assay. It counts as cell-based, Macrophage. The note with it: read-out: Activity. The essentials:
as §1

This passage reports MIC and viability results from ChEMBL document CHEMBL1141661, “Synthesis and anti-mycobacterial activity of (E)-N'-(monosubstituted-benzylidene)isonicotinohydrazide derivatives” (Eur J Med Chem, 2008).

Converted amounts (≈) assume the structure as drawn.

A word on the MIC: it is the lowest concentration found to suppress growth. High values mean a need for much substance, low ones inhibition by little substance. `O=C(N/N=C/c1ccccc1F)c1ccncc1` showed an MIC in series [1] of 3.12 µg/mL (≈ 12.8 µM). Take `O=C(N/N=C/c1cccc(F)c1)c1ccncc1`: the MIC in series [1] was 3.12 µg/mL (≈ 12.8 µM). With `O=C(N/N=C/c1cccc(O)c1)c1ccncc1`, it took 1.25 µg/mL (≈ 5.18 µM) to inhibit growth in series [1] (MIC). Turning to `N#Cc1ccc(/C=N/NC(=O)c2ccncc2)cc1`, in series [1], the MIC is 5 µg/mL (≈ 20 µM). This MIC is about 4-fold higher than that of the molecule before. Same read-out and setting: the value for `O=C(N/N=C/c1ccccc1Br)c1ccncc1` was 5 µg/mL (≈ 16.4 µM); that for `COc1ccc(/C=N/NC(=O)c2ccncc2)cc1` was 5 µg/mL (≈ 19.6 µM).

In turn, `N#Cc1ccccc1/C=N/NC(=O)c1ccncc1` displayed an MIC in series [1] of 0.62 µg/mL (≈ 2.48 µM). The viability at 18 h, 0.1 ug/mL in series [2] worked out at 100%. Besides, in series [3], the viability at 18 h, 1 ug/mL amounted to 100%. In addition, the viability at 18 h, 10 ug/mL in series [4] is 100%. Further, the viability at 18 h, 100 ug/mL in series [5] amounted to 95%. For `COc1cccc(/C=N/NC(=O)c2ccncc2)c1`, inhibition of growth in series [1] (MIC) required 5 µg/mL (≈ 19.6 µM).

Turning to `O=C(N/N=C/c1ccccc1Cl)c1ccncc1`, in series [1], the minimal inhibitory concentration (MIC) turned out to be 1.25 µg/mL (≈ 4.81 µM). Still for that read-out and setting: the value for `N#Cc1cccc(/C=N/NC(=O)c2ccncc2)c1` was 1.25 µg/mL (≈ 4.99 µM). Still for that read-out and setting: the value for `O=C(N/N=C/c1cccc(Br)c1)c1ccncc1` was 2.5 µg/mL (≈ 8.22 µM); that for `O=C(N/N=C/c1ccc(Br)cc1)c1ccncc1` was 5 µg/mL (≈ 16.4 µM); that for `O=C(N/N=C/c1cccc([N+](=O)[O-])c1)c1ccncc1` was 5 µg/mL (≈ 18.5 µM).

On to `O=C(N/N=C/c1ccc(Cl)cc1)c1ccncc1`, for which the lowest concentration to inhibit growth in series [1] (MIC) was 0.31 µg/mL (≈ 1.19 µM). For the same molecule, in series [2], the viability at 18 h, 0.1 ug/mL was determined as 100%. For the same molecule, in series [3], the viability at 18 h, 1 ug/mL worked out at 97%. In series [4], the viability at 18 h, 10 ug/mL was 97%. The viability at 18 h, 100 ug/mL in series [5] was found to be 96%.

In series [1], `O=C(N/N=C/c1ccc(F)cc1)c1ccncc1` returned an MIC of 0.31 µg/mL (≈ 1.27 µM). In addition, the viability at 18 h, 0.1 ug/mL in series [2] is 100%. Further, the viability at 18 h, 1 ug/mL in series [3] is 100%. Moreover, the viability at 18 h, 10 ug/mL in series [4] is 97%. Besides, the viability at 18 h, 100 ug/mL in series [5] stood at 96%. `CCOc1ccccc1/C=N/NC(=O)c1ccncc1` registered a minimum inhibitory concentration (MIC) in series [1] of 1.25 µg/mL (≈ 4.64 µM). In the case of `CCOc1cccc(/C=N/NC(=O)c2ccncc2)c1`, it took 1.25 µg/mL (≈ 4.64 µM) to inhibit growth in series [1] (MIC). The molecule `COc1ccccc1/C=N/NC(=O)c1ccncc1` yielded a minimum inhibitory concentration (MIC) in series [1] of 0.31 µg/mL (≈ 1.21 µM). Further, the viability at 18 h, 0.1 ug/mL in series [2] stood at 100%. The viability at 18 h, 1 ug/mL in series [3] worked out at 100%. The viability at 18 h, 10 ug/mL in series [4] came to 100%. Besides, the viability at 18 h, 100 ug/mL in series [5] amounted to 98%. With `O=C(N/N=C/c1ccccc1[N+](=O)[O-])c1ccncc1`, the MIC in series [1] came out at 5 µg/mL (≈ 18.5 µM). Still for that read-out and setting: the value for `NNC(=O)c1ccncc1` [ISONIAZID] was 0.2 µg/mL (≈ 1.46 µM). For the molecule `O=C(N/N=C/c1cccc(Cl)c1)c1ccncc1` [N'-(3-CHLOROBENZYLIDENE)ISONICOTINOHYDRAZIDE], it took 0.31 µg/mL (≈ 1.19 µM) to inhibit growth in series [1] (MIC). The viability at 18 h, 0.1 ug/mL in series [2] was 100%. Moreover, the viability at 18 h, 1 ug/mL in series [3] was 100%. Also, in series [4], the viability at 18 h, 10 ug/mL is 100%. For the same molecule, in series [5], the viability at 18 h, 100 ug/mL turned out to be 100%. In turn, `O=C(N/N=C/c1ccc([N+](=O)[O-])cc1)c1ccncc1` [N'-(4-NITROBENZYLIDENE)ISONICOTINOHYDRAZIDE] gave a minimal inhibitory concentration (MIC) in series [1] of 1.25 µg/mL (≈ 4.63 µM). Still for that read-out and setting: the value for `O=C(N/N=C/c1ccccc1)c1ccncc1` [N'-BENZYLIDENE ISONICOTINOHYDRAZIDE] was 3.12 µg/mL (≈ 13.9 µM). Still for that read-out and setting: the value for `CO[C@H]1/C=C/O[C@@]2(C)Oc3c(C)c(O)c4c(O)c(c(/C=N/N5CCN(C)CC5)c(O)c4c3C2=O)NC(=O)/C(C)=C\C=C\[C@H](C)[C@H](O)[C@@H](C)[C@@H](O)[C@@H](C)[C@H](OC(C)=O)[C@@H]1C` [RIFAMPIN] was 1 µg/mL (≈ 1.22 µM).
